Here are results for four compounds from ChEMBL document CHEMBL4196218, “Synthesis and in Vitro Bioactivity of Polyunsaturated Fatty Acid Conjugates of Combretastatin A-4” (J Nat Prod, 2018).

SMILES strings stand for the structures. Active and inactive are the calls of the source. No cut-off for these calls is given here.

The species entered for assay [1] is Bos taurus. The assay is described as follows: Inhibition of bovine tubulin polymerization at 1 uM measured every 30 secs for 2 hrs by turbidity method. An outline of the steps:
(§1)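 Kit-based turbidity assay with tubulin at 26.7 μM (2.94 mg/mL) in G-PB buffer (polymerization buffer, GTP, glycerol), assembled on ice. Compound stocks in DMSO diluted in water to give 1 or 10 μM. A350 read every 30 s for 2 h at 37 °C. Nocodazole and DMSO (1.43% or 0.14% v/v) as controls. Duplicate assays. Area under curve compared by one-way ANOVA with Bonferroni post-test.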

Assay [2] concerns MCF7. The assay is described as follows: Cytotoxicity against human MCF7 cells after 72 hrs by MTS/PMS assay. In kind it is functional, cell-based. The following applies: for IC50: MCF7, 72 h. An outline of the steps: (§2)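 MCF-7 cells grown in DMEM with 10% heat-inactivated FBS, penicillin, streptomycin, L-glutamine and MEM NEAA at 37 °C, 5% CO2. Seeded at 5000 cells/well. After 24 h, given fresh medium plus compound (DMSO stock diluted in DPBS; final 0–10 μM) for 72 h. Then serum-free medium with MTS/PMS for 1 h at 37 °C. A490 read, viability as % of untreated cells. IC50 read graphically. Six replicates, three independent experiments.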

The species named for assay [3] is Bos taurus. The assay is described as follows: Inhibition of bovine tubulin polymerization at 10 uM measured every 30 secs for 2 hrs by turbidity method. In outline: as §1
Assay [4] relates to MCF7. The assay is described as follows: Cytotoxicity against human MCF7 cells assessed as cell viability at 5 to 10 uM after 72 hrs by MTS/PMS assay relative to control. In kind it is functional. An outline of the steps:
as §2

The species named for assay [5] is Bos taurus. The assay is described as follows: Inhibition of bovine tubulin polymerization assessed as lag time for tubulin polymerization at 1 uM measured every 30 secs for 2 hrs by turbidity method. In outline: as §1

Turning to `COc1ccc(/C=C\c2cc(OC)c(OC)c(OC)c2)cc1O` [COMBRETASTATIN A4], the inhibition entry in the assay listed under Bos taurus [1] was “Active”. It took 200 nM to reach half-maximal inhibition in the assay on MCF7 [2] (IC50).

With `CCCCC/C=C\C/C=C\CCCCCCCC(=O)Oc1cc(/C=C\c2cc(OC)c(OC)c(OC)c2)ccc1OC`, the inhibition entry in the assay listed under Bos taurus [1] is “Active”. In the assay listed under Bos taurus [3], the inhibition result is “inactive”. Moreover, the Activity with MCF7 [4] is given as 65 - 75%. Also, the IC50 with MCF7 [2] was above 10000 nM. Besides, in the assay filed under Bos taurus [5], the TIME was in the range of 0.25 to 0.333 h.

Consider `CC/C=C\C/C=C\C/C=C\CCCCCCCC(=O)Oc1cc(/C=C\c2cc(OC)c(OC)c(OC)c2)ccc1OC`, for which the inhibition entry in the assay listed under Bos taurus [1] was “Active”. Moreover, in the assay listed under Bos taurus [3], the inhibition entry is “inactive”. In addition, in the assay with MCF7 [4], the Activity was 65 - 75%. Moreover, the IC50 with MCF7 [2] was above 10000 nM. The TIME in the assay listed under Bos taurus [5] is 0.25 to 0.333 h.

`CCCCC/C=C\C/C=C\C/C=C\C/C=C\CCCC(=O)Oc1cc(/C=C\c2cc(OC)c(OC)c(OC)c2)ccc1OC`: in the assay filed under Bos taurus [1], the inhibition entry is “Active”. Further, in the assay listed under Bos taurus [3], the inhibition entry was “inactive”. Moreover, in the assay on MCF7 [2], the Activity entry is “Dose-dependent effect” and inhibition was half-maximal at 700 nM (IC50). Further, the TIME in the assay listed under Bos taurus [5] lay in the range of 0.25 to 0.333 h.
